The results in this text go back to ChEMBL document CHEMBL1141501, “Identification of a potent new chemotype for the selective inhibition of PDE4” (Bioorg Med Chem Lett, 2008).

One assay deals with Phosphodiesterase 4 (Homo sapiens, UniProt P27815+Q08499+Q07343+Q08493). Put plainly: Inhibition of human PDE4A1A by IMAP technology. The assay is classed as protein assay. Put shortly: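 Human PDE4A1A at 0.05 ng/μl final, in 10 mM Tris pH 7.2 with 0.1% BSA, 10 mM MgCl2, 1 mM DTT and 0.05% NaN3. Compound pin-transferred, then 5 min at RT before adding 100 nM cAMP (final). After 40 min at RT, IMAP binding reagent was added and incubated 1–4 h at RT.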

Assay [1] addresses Dual specificity calcium/calmodulin-dependent 3',5'-cyclic nucleotide phosphodiesterase 1A (Homo sapiens, UniProt P54750). In words: Inhibition of PDE1A.
For assay [2], the target named is Dual specificity calcium/calmodulin-dependent 3',5'-cyclic nucleotide phosphodiesterase 1B (Homo sapiens, UniProt Q01064). In words: Inhibition of PDE1B.
Chain of Dual specificity calcium/calmodulin-dependent 3',5'-cyclic nucleotide phosphodiesterase 1B (Q01064 whole entry): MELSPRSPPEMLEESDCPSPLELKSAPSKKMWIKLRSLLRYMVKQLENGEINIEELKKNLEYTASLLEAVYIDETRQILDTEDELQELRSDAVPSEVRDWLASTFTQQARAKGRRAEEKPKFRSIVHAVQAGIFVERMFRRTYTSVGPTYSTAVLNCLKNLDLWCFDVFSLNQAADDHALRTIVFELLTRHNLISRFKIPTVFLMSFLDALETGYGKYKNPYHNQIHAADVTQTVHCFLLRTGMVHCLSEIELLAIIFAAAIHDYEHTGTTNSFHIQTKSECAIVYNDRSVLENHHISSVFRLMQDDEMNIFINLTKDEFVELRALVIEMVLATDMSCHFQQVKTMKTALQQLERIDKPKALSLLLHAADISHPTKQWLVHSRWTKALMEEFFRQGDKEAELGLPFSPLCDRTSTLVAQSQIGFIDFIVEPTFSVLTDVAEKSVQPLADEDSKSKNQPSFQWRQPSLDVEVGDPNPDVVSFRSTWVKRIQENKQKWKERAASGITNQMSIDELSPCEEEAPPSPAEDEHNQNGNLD
The target of assay [3] is cGMP-inhibited 3',5'-cyclic phosphodiesterase 3A (Homo sapiens, UniProt Q14432). In words: Inhibition of PDE3A.
Chain of cGMP-inhibited 3',5'-cyclic phosphodiesterase 3A (Q14432 whole entry): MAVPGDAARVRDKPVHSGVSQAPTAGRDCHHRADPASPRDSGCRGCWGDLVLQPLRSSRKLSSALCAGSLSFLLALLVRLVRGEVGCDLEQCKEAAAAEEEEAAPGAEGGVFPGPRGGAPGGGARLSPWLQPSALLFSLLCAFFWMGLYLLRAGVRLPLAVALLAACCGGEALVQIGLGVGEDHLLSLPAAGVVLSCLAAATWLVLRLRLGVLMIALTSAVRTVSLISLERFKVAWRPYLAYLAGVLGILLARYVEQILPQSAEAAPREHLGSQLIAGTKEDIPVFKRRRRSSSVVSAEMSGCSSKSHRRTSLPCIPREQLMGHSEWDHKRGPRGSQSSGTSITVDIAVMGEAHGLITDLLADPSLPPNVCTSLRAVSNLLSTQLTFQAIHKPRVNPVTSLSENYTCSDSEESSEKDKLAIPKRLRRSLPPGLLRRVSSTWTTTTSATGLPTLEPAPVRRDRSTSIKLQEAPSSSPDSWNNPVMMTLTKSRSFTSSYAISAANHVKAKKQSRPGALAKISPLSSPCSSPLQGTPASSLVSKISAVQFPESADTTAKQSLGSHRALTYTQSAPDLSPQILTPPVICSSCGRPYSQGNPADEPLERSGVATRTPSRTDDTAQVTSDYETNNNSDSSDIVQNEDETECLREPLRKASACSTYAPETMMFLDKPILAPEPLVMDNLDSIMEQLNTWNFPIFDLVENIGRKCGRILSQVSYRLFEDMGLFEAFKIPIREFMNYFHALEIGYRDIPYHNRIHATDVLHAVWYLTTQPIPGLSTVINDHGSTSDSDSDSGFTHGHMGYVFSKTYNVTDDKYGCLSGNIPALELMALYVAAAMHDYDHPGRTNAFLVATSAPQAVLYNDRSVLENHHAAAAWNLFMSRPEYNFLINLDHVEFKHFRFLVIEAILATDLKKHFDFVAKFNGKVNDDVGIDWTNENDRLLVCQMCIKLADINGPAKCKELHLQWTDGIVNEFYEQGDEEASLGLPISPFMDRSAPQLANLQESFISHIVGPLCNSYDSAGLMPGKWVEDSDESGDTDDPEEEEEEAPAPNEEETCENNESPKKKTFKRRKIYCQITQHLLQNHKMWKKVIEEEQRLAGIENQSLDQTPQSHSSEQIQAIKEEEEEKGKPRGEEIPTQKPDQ
In assay [4] the target is High affinity 3',5'-cyclic-AMP phosphodiesterase 7A (Homo sapiens) (UniProt Q13946). Put plainly: Inhibition of PDE7A.
Chain of High affinity 3',5'-cyclic-AMP phosphodiesterase 7A (Homo sapiens) (Q13946 whole entry): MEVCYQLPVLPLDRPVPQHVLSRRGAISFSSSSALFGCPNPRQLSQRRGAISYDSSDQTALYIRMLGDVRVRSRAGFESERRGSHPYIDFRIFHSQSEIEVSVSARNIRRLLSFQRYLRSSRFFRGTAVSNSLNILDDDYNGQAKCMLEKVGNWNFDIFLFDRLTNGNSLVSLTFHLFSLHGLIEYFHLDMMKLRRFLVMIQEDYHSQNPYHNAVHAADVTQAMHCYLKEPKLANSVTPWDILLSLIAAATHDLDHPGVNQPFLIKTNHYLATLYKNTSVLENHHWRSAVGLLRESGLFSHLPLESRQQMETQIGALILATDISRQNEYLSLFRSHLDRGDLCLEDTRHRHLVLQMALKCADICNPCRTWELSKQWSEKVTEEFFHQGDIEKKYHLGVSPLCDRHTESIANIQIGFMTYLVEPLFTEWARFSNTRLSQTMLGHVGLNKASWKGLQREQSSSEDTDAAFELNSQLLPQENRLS
Assay [5] has as its target 3',5'-cyclic-AMP phosphodiesterase 7B (Homo sapiens) (UniProt Q9NP56). In words: Inhibition of PDE7B.
For assay [6], the target named is High affinity cGMP-specific 3',5'-cyclic phosphodiesterase 9A (Homo sapiens) (UniProt O76083). In words: Inhibition of PDE9A.
Chain of High affinity cGMP-specific 3',5'-cyclic phosphodiesterase 9A (Homo sapiens) (O76083 whole entry): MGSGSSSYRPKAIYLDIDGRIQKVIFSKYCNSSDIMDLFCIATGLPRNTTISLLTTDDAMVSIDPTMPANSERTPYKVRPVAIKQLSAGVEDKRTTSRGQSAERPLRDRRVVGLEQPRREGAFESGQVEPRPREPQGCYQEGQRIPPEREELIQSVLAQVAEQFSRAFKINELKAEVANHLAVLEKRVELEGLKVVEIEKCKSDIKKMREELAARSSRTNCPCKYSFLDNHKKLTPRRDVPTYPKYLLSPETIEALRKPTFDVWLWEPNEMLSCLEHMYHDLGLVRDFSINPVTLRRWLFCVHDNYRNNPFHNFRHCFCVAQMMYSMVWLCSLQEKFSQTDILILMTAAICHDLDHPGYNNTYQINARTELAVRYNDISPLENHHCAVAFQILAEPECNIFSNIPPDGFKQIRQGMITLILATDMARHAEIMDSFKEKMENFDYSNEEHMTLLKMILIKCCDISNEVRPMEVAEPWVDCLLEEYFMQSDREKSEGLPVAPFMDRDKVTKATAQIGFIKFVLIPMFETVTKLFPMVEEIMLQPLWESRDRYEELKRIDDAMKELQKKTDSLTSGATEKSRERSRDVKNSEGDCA
In assay [7] the target is cAMP and cAMP-inhibited cGMP 3',5'-cyclic phosphodiesterase 10A (Homo sapiens, UniProt Q9Y233). In words: Inhibition of PDE10A.
Chain of cAMP and cAMP-inhibited cGMP 3',5'-cyclic phosphodiesterase 10A (Q9Y233 whole entry): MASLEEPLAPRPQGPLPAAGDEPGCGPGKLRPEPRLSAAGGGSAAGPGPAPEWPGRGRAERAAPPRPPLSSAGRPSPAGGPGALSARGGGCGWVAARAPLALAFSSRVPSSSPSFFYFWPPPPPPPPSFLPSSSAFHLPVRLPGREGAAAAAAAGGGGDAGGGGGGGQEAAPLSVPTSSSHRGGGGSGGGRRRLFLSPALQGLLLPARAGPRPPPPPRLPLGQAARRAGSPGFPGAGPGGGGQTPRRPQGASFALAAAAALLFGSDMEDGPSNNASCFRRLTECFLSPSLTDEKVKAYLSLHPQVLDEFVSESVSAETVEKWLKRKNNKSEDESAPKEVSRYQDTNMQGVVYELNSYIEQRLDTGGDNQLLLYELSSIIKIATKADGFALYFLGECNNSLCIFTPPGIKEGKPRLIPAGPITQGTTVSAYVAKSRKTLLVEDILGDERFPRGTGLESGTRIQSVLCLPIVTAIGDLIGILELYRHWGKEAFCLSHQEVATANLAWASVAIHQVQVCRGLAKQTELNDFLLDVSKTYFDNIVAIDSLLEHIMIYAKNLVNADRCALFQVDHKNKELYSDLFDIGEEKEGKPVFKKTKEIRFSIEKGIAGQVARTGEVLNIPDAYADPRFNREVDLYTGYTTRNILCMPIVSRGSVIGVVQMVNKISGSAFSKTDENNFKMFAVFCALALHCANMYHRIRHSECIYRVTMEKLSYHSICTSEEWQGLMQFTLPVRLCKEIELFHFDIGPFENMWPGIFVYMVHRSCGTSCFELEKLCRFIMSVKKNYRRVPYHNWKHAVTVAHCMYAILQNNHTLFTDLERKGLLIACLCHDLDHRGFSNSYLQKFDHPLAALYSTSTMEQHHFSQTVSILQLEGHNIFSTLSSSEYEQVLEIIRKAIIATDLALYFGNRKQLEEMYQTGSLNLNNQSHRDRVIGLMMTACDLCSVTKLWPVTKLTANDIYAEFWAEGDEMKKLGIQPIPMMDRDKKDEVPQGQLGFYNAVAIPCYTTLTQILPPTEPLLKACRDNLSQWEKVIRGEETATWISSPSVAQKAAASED
The target of assay [8] is cGMP-specific 3',5'-cyclic phosphodiesterase (Homo sapiens, UniProt O76074).
Assay [9] addresses Dual 3',5'-cyclic-AMP and -GMP phosphodiesterase 11A (Homo sapiens, UniProt Q9HCR9).

Calls of active or inactive are those of the source. The calls are words filed in the database; no cut-off is given here.

Chain of 3',5'-cyclic-AMP phosphodiesterase 7B (Homo sapiens) (Q9NP56 whole entry): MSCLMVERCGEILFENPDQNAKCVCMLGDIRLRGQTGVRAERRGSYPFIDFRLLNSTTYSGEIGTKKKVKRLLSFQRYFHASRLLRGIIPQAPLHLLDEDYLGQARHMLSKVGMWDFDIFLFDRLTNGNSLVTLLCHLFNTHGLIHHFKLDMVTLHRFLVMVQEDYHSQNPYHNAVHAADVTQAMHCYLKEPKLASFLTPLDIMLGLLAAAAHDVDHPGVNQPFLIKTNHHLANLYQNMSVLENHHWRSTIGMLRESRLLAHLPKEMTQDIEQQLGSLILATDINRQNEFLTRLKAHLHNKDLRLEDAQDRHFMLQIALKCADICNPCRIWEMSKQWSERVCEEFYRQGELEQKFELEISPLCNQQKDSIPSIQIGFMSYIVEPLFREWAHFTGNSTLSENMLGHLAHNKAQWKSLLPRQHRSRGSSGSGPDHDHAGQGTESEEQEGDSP
Chain of Dual specificity calcium/calmodulin-dependent 3',5'-cyclic nucleotide phosphodiesterase 1A (P54750 whole entry): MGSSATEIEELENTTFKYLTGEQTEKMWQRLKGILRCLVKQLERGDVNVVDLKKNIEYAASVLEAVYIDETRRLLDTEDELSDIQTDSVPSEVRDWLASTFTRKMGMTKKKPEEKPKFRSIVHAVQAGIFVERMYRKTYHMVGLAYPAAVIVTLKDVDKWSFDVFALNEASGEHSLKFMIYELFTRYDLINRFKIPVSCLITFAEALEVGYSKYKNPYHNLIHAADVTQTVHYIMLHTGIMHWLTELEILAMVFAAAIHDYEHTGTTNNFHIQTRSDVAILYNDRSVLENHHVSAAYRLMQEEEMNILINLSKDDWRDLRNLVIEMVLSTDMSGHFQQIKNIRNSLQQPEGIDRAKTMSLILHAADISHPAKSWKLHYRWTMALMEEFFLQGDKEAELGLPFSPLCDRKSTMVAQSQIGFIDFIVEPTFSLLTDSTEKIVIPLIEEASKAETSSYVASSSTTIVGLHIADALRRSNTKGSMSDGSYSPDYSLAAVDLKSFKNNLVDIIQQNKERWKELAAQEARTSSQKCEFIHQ

For orientation: IC50 means the concentration that gives 50% inhibition. On Phosphodiesterase 4, `COc1ccc(C2=Nn3c(nnc3-c3cc(OC)ccc3OC)SC2)c(OC)c1` had an IC50 of 7.5 µM.
For `COc1ccc(C2=Nn3c(nnc3-c3ccccc3C)SC2)cc1`, at Phosphodiesterase 4, 12.5 µM corresponded to half-maximal inhibition (IC50).
`COc1ccc(C2=Nn3c(nnc3-c3ccc(OC)cc3OC)SC2)c(OC)c1` gave an IC50 at Phosphodiesterase 4 of more than 20 µM.
With `COc1cccc(C2=Nn3c(nnc3-c3ccccc3OC)SC2)c1`, at Phosphodiesterase 4, the IC50 came out at 12 µM.
The same measure, in the same setting: as for `COc1cccc(C2=Nn3c(nnc3-c3ccccc3C)SC2)c1`, the figure is 3.2 µM; as for `COc1cc(OC)cc(-c2nnc3n2N=C(c2cc(OC)ccc2OC)CS3)c1`, 12.7 µM.
Turning to `COc1cccc(C2=Nn3c(nnc3-c3ccccc3O)SC2)c1`, on Phosphodiesterase 4, 14.1 µM corresponded to half-maximal inhibition (IC50).
At Phosphodiesterase 4, `COc1ccc(-c2nnc3n2N=C(c2cc(OC)ccc2OC)CS3)cc1` yielded an IC50 of 10.1 µM.
On Phosphodiesterase 4, `COc1ccc(C2=Nn3c(nnc3-c3ccccc3O)SC2)c(OC)c1` yielded an IC50 of more than 20 µM.
For the molecule `COc1cccc(-c2nnc3n2N=C(c2cc(OC)ccc2OC)CS3)c1`, on Phosphodiesterase 4, half-maximal inhibition (IC50) required 12.6 µM.
At Phosphodiesterase 4, `COc1cc(OC)cc(-c2nnc3n2N=C(c2ccc(OC)cc2OC)CS3)c1` displayed an IC50 of more than 20 µM.
At Phosphodiesterase 4, `COc1cccc(C2=Nn3c(nnc3-c3ccc(OC)c(OC)c3)SC2)c1` had an IC50 of 9 µM.
On Phosphodiesterase 4, `COc1cccc(OC)c1C1=Nn2c(nnc2-c2ccccc2C)SC1` displayed an IC50 of 14.1 µM.
Molecule `COc1ccc(-c2nnc3n2N=C(c2c(OC)cccc2OC)CS3)cc1` displayed an IC50 against Phosphodiesterase 4 of 19.7 µM.
Still for that read-out and setting: as for `COc1ccc(C2=Nn3c(nnc3-c3ccccc3O)SC2)cc1`, the figure is 8.4 µM; as for `COc1ccc(OC)c(C2=Nn3c(nnc3-c3ccccc3OC)SC2)c1`, 8.9 µM.
Turning to `COc1ccc(C2=Nn3c(nnc3-c3ccccc3C)SC2)c(OC)c1`, the IC50 at Phosphodiesterase 4 was more than 20 µM.
In the case of `COc1ccc(-c2nnc3n2N=C(c2ccc(OC)c(OC)c2)CS3)cc1`, at Phosphodiesterase 4, half-maximal inhibition (IC50) required 0.0889 µM.
Molecule `COc1cccc(C2=Nn3c(nnc3-c3ccc(OC)cc3OC)SC2)c1` yielded an IC50 on Phosphodiesterase 4 of 13.4 µM.
The molecule `COc1ccc(OC)c(-c2nnc3n2N=C(c2c(OC)cccc2OC)CS3)c1` returned an IC50 against Phosphodiesterase 4 of more than 20 µM.
`COc1cc(OC)cc(-c2nnc3n2N=C(c2ccc(OC)c(OC)c2)CS3)c1` showed an IC50 at Phosphodiesterase 4 of 0.05 µM.
At Phosphodiesterase 4, `COc1ccc(C2=Nn3c(nnc3-c3ccc(OC)c(OC)c3)SC2)cc1` registered an IC50 of 7.5 µM.
Still for that read-out and setting: the value for `COc1ccc(C2=Nn3c(nnc3-c3ccc(OC)cc3OC)SC2)cc1` was more than 20 µM; that for `COc1ccc(OC)c(-c2nnc3n2N=C(c2ccccc2OC)CS3)c1` was 19.6 µM.
In turn, `COc1cccc(C2=Nn3c(nnc3-c3cc(OC)cc(OC)c3)SC2)c1` had an IC50 at Phosphodiesterase 4 of 13.4 µM.
Same read-out and setting: as for `COc1ccccc1-c1nnc2n1N=C(c1c(OC)cccc1OC)CS2`, the figure is more than 20 µM; as for `CCOc1ccccc1-c1nnc2n1N=C(c1c(OC)cccc1OC)CS2`, more than 20 µM.
Same read-out and setting: the value for `COc1ccccc1C1=Nn2c(nnc2-c2ccccc2O)SC1` was more than 20 µM.
Regarding `COc1ccc(-c2nnc3n2N=C(c2ccccc2OC)CS3)cc1`, the IC50 against Phosphodiesterase 4 stood at 14.1 µM.
In the case of `COc1cccc(-c2nnc3n2N=C(c2ccc(OC)cc2OC)CS3)c1`, the IC50 at Phosphodiesterase 4 was 14.1 µM.
In turn, `COc1cccc(C2=Nn3c(nnc3-c3cccc(OC)c3OC)SC2)c1` registered an IC50 on Phosphodiesterase 4 of more than 20 µM.
In the case of `COc1ccc(C2=Nn3c(nnc3-c3ccccc3OC)SC2)cc1OC`, the IC50 in assay [1], in [2], in assay [3], in assay [7], in assay [8] and in assay [9] was more than 50 µM in each case. Also, the outcome in assay [4], in [5] and in assay [6] was inactive.
On Phosphodiesterase 4, `COc1ccc(C2=Nn3c(nnc3-c3ccc(OC)c(OC)c3)SC2)cc1OC` yielded an IC50 of 0.177 µM.
Still for that read-out and setting: as for `COc1ccc(C2=Nn3c(nnc3-c3cc(OC)cc(OC)c3)SC2)cc1`, the figure is 9.5 µM.
For `COc1ccc(C2CNC(=O)C2)cc1OC1CCCC1` (configuration not stated) [ROLIPRAM], the IC50 in [1] was more than 50 µM. The outcome in assay [2], in [3], in [4], in [5], in [6] and in [7] was inactive.
`COc1cc(OC)cc(-c2nnc3n2N=C(c2c(OC)cccc2OC)CS3)c1` yielded an IC50 on Phosphodiesterase 4 of 19.6 µM.
At Phosphodiesterase 4, `COc1ccc(-c2nnc3n2N=C(c2ccc(OC)cc2OC)CS3)cc1` showed an IC50 of 13.4 µM.
`COc1ccc(C2=Nn3c(nnc3-c3ccc(OC)c(OC)c3)SC2)c(OC)c1` yielded an IC50 on Phosphodiesterase 4 of 6.7 µM.
Still for that read-out and setting: the value for `COc1ccc(C2=Nn3c(nnc3-c3cccc(OC)c3OC)SC2)cc1` was more than 20 µM; that for `COc1ccccc1C1=Nn2c(nnc2-c2ccccc2OC)SC1` was 20 µM.
The same measure, in the same setting: as for `COc1ccccc1C1=Nn2c(nnc2-c2cccc(OC)c2OC)SC1`, the figure is more than 20 µM; as for `COc1ccccc1C1=Nn2c(nnc2-c2ccccc2C)SC1`, 14.1 µM; as for `COc1ccc(OC)c(C2=Nn3c(nnc3-c3ccccc3C)SC2)c1`, 6.3 µM.
On Phosphodiesterase 4, `COc1cccc(-c2nnc3n2N=C(c2ccc(OC)c(OC)c2)CS3)c1` returned an IC50 of 0.126 µM.
As for `COc1ccc(C2=Nn3c(nnc3-c3cc(OC)ccc3OC)SC2)cc1`, the IC50 against Phosphodiesterase 4 worked out at 1.7 µM.
With `COc1ccc(-c2nnc3n2N=C(c2ccccc2OC)CS3)cc1OC`, on Phosphodiesterase 4, the IC50 was 8.9 µM.
In the case of `COc1ccc(OC)c(C2=Nn3c(nnc3-c3cccc(OC)c3OC)SC2)c1`, on Phosphodiesterase 4, the IC50 came to 11.9 µM.
As to `COc1ccc(-c2nnc3n2N=C(c2ccccc2OC)CS3)c(OC)c1`, the IC50 against Phosphodiesterase 4 amounted to 19.7 µM.
In turn, `COc1ccc(-c2nnc3n2N=C(c2c(OC)cccc2OC)CS3)c(OC)c1` had an IC50 against Phosphodiesterase 4 of more than 20 µM.
`COc1cccc(OC)c1C1=Nn2c(nnc2-c2ccccc2O)SC1`: the IC50 at Phosphodiesterase 4 is more than 20 µM.
With `CCOc1ccccc1-c1nnc2n1N=C(c1ccccc1OC)CS2`, on Phosphodiesterase 4, the IC50 is more than 20 µM.
In the case of `COc1ccc(C2=Nn3c(nnc3-c3ccccc3OC)SC2)cc1`, the IC50 against Phosphodiesterase 4 is more than 20 µM.
Molecule `CCOc1ccccc1-c1nnc2n1N=C(c1cc(OC)ccc1OC)CS2` yielded an IC50 on Phosphodiesterase 4 of 13.4 µM.
`COc1ccc(C2=Nn3c(nnc3-c3cccc(OC)c3)SC2)cc1` had an IC50 at Phosphodiesterase 4 of 12.6 µM.
With `COc1cc(OC)cc(-c2nnc3n2N=C(c2ccccc2OC)CS3)c1`, on Phosphodiesterase 4, the IC50 is 13.4 µM.
At Phosphodiesterase 4, `COc1ccc(OC)c(C2=Nn3c(nnc3-c3cc(OC)ccc3OC)SC2)c1` came in with an IC50 of 11.9 µM.
The same measure, in the same setting: the value for `COc1cccc(C2=Nn3c(nnc3-c3cc(OC)ccc3OC)SC2)c1` was 8 µM; that for `CCOc1ccccc1-c1nnc2n1N=C(c1cccc(OC)c1)CS2` was 11.2 µM; that for `COc1ccc(OC)c(C2=Nn3c(nnc3-c3ccccc3O)SC2)c1` was more than 20 µM.
At Phosphodiesterase 4, `COc1cccc(C2=Nn3c(nnc3-c3cccc(OC)c3)SC2)c1` displayed an IC50 of 12.6 µM.
As to `CCOc1ccccc1-c1nnc2n1N=C(c1ccc(OC)cc1OC)CS2`, the IC50 against Phosphodiesterase 4 is more than 20 µM.
Still for that read-out and setting: as for `CCOc1ccccc1-c1nnc2n1N=C(c1ccc(OC)cc1)CS2`, the figure is 4.5 µM; as for `COc1ccc(C2=Nn3c(nnc3-c3cccc(OC)c3OC)SC2)c(OC)c1`, more than 20 µM.
`COc1ccc(C2=Nn3c(nnc3-c3ccccc3OC)SC2)c(OC)c1`: the IC50 against Phosphodiesterase 4 came out at 15 µM.
Consider `COc1ccc(-c2nnc3n2N=C(c2cccc(OC)c2)CS3)cc1`, for which inhibition at Phosphodiesterase 4 was half-maximal at 8.4 µM (IC50).
As to `COc1ccc(-c2nnc3n2N=C(c2c(OC)cccc2OC)CS3)cc1OC`, the IC50 on Phosphodiesterase 4 was 14.1 µM.
Regarding `COc1ccc(-c2nnc3n2N=C(c2cc(OC)ccc2OC)CS3)c(OC)c1`, the IC50 on Phosphodiesterase 4 is 5.3 µM.
As to `COc1cccc(-c2nnc3n2N=C(c2c(OC)cccc2OC)CS3)c1`, the IC50 on Phosphodiesterase 4 is more than 20 µM.
On Phosphodiesterase 4, `COc1ccc(-c2nnc3n2N=C(c2ccc(OC)c(OC)c2)CS3)c(OC)c1` registered an IC50 of 0.079 µM.
For `COc1ccc(C2=Nn3c(nnc3-c3ccc(OC)cc3)SC2)cc1`, the half-maximal inhibitory concentration (IC50) on Phosphodiesterase 4 was found to be 8.4 µM.
On Phosphodiesterase 4, `COc1cccc(-c2nnc3n2N=C(c2c(OC)cccc2OC)CS3)c1OC` showed an IC50 of more than 20 µM.
Consider `COc1cccc(-c2nnc3n2N=C(c2ccccc2OC)CS3)c1`, for which the midpoint of inhibition against Phosphodiesterase 4, the IC50, lay at 13.4 µM.
On to `COc1ccc(OC)c(C2=Nn3c(nnc3-c3ccc(OC)c(OC)c3)SC2)c1`, for which the IC50 at Phosphodiesterase 4 amounted to 6.9 µM.
